In ChEMBL document CHEMBL2321795, “Solubility-driven optimization of (pyridin-3-yl) benzoxazinyl-oxazolidinones leading to a promising antibacterial agent” (J Med Chem, 2013):
Values after ≈ are worked out from the molar mass of the structure shown.

Legend:
Assay type in all cases: functional
Streptococcus pneumoniae = test: Antibacterial activity against penicillin-resistant Streptococcus pneumoniae after 16 hrs by NCCLS agar dilution method
Outline: (§1)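 Agar dilution MIC. Stocks were 320 μg/mL in 50% aqueous DMSO, 2-fold serially diluted in sterile water, then diluted 10-fold into Mueller–Hinton agar to give 16–0.03125 μg/mL final. Organisms were grown in MH broth at 35 °C for 8 h and adjusted to 0.5 McFarland. They were spotted onto drug-containing plates with a multipoint inoculator and incubated at 35 °C for 16 h. Linezolid was the positive control.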

Staphylococcus aureus [1] = test: Antibacterial activity against methicillin-resistant Staphylococcus aureus after 16 hrs by NCCLS agar dilution method; outline: as §1
[2] = tested on: Staphylococcus epidermidis; test: Antibacterial activity against methicillin-sensitive Staphylococcus epidermidis after 16 hrs by NCCLS agar dilution method; outline: as §1
Staphylococcus aureus [3] = test: Antibacterial activity against methicillin-sensitive Staphylococcus aureus after 16 hrs by NCCLS agar dilution method; outline: as §1
Enterococcus faecalis = test: Antibacterial activity against Enterococcus faecalis after 16 hrs by NCCLS agar dilution method
Outline: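 Agar dilution MIC per NCCLS, 6 E. faecalis strains. Stock was 320 μg/mL in 50% water/DMSO, serially 2-fold diluted in sterile water, then 10-fold into Mueller–Hinton agar to give 16–0.03125 μg/mL final. Inocula came from MH broth cultures grown 8 h at 35 °C, adjusted to 0.5 McFarland and spotted by multipoint inoculator. Plates were read after 16 h at 35 °C.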

[4] = tested on: Staphylococcus epidermidis; test: Antibacterial activity against methicillin-resistant Staphylococcus epidermidis after 16 hrs by NCCLS agar dilution method; outline: as §1

| SMILES | MIC (Streptococcus pneumoniae) | MIC (Staphylococcus aureus [1]) | MIC [2] | MIC (Staphylococcus aureus [3]) | MIC (Enterococcus faecalis) | MIC [4] |
| --- | --- | --- | --- | --- | --- | --- |
| O=C1O[C@@H](CO)[C@@H]2COc3cc(-c4ccc(N5C[C@@H]6CCCN[C@@H]6C5)nc4)ccc3N12 | 8 µg/mL (≈ 18.9 µM) | 8 µg/mL (≈ 18.9 µM) | 4 µg/mL (≈ 9.47 µM) | 4 µg/mL (≈ 9.47 µM) | 16 µg/mL (≈ 37.9 µM) | 4 µg/mL (≈ 9.47 µM) |
| CC(=O)N1CCN(c2ccc(-c3ccc4c(c3)OC[C@H]3[C@H](CO)OC(=O)N43)cn2)C1=O | 8 µg/mL (≈ 18.8 µM) | 4 µg/mL (≈ 9.42 µM) | 4 µg/mL (≈ 9.42 µM) | 8 µg/mL (≈ 18.8 µM) | 4 µg/mL (≈ 9.42 µM) | 8 µg/mL (≈ 18.8 µM) |
| O=C1O[C@@H](CO)[C@@H]2COc3cc(-c4ccc(N5CCC(O)CC5)nc4)ccc3N12 | 2 µg/mL (≈ 5.03 µM) | 2 µg/mL (≈ 5.03 µM) | 4 µg/mL (≈ 10.1 µM) | 2 µg/mL (≈ 5.03 µM) | > 32 µg/mL | 2 µg/mL (≈ 5.03 µM) |
| CC(C)N1CCN(c2ccc(-c3ccc4c(c3)OC[C@H]3[C@H](CO)OC(=O)N43)cn2)C1=O | 4 µg/mL (≈ 9.42 µM) | 2 µg/mL (≈ 4.71 µM) | 2 µg/mL (≈ 4.71 µM) | 4 µg/mL (≈ 9.42 µM) | 8 µg/mL (≈ 18.8 µM) | 4 µg/mL (≈ 9.42 µM) |
| CN1CC(c2ccc(-c3ccc4c(c3)OC[C@H]3[C@H](CO)OC(=O)N43)cn2)OC1=O (some centres undefined) | 1 µg/mL (≈ 2.52 µM) | 0.5 µg/mL (≈ 1.26 µM) | 0.25 µg/mL (≈ 0.629 µM) | 0.5 µg/mL (≈ 1.26 µM) | 1 µg/mL (≈ 2.52 µM) | 0.5 µg/mL (≈ 1.26 µM) |
| Cn1nnc(-c2ccc(-c3ccc4c(c3)OC[C@H]3[C@H](CO)OC(=O)N43)cn2)n1 | 1 µg/mL (≈ 2.63 µM) | 1 µg/mL (≈ 2.63 µM) | 1 µg/mL (≈ 2.63 µM) | 1 µg/mL (≈ 2.63 µM) | 4 µg/mL (≈ 10.5 µM) | 1 µg/mL (≈ 2.63 µM) |
| C[C@@H](O)C(O)c1ccc(-c2ccc3c(c2)OC[C@H]2[C@H](CO)OC(=O)N32)cn1 (some centres undefined) | 2 µg/mL (≈ 5.37 µM) | 2 µg/mL (≈ 5.37 µM) | 1 µg/mL (≈ 2.69 µM) | 2 µg/mL (≈ 5.37 µM) | 4 µg/mL (≈ 10.7 µM) | 1 µg/mL (≈ 2.69 µM) |
| NCc1ccc(-c2ccc3c(c2)OC[C@H]2[C@H](CO)OC(=O)N32)cn1 | 4 µg/mL (≈ 12.2 µM) | 2 µg/mL (≈ 6.11 µM) | 1 µg/mL (≈ 3.05 µM) | 2 µg/mL (≈ 6.11 µM) | 4 µg/mL (≈ 12.2 µM) | 0.5 µg/mL (≈ 1.53 µM) |
| CN1CCC(Oc2ccc(-c3ccc4c(c3)OC[C@H]3[C@H](CO)OC(=O)N43)cn2)CC1 | 16 µg/mL (≈ 38.9 µM) | 4 µg/mL (≈ 9.72 µM) | 4 µg/mL (≈ 9.72 µM) | 4 µg/mL (≈ 9.72 µM) | > 32 µg/mL | 8 µg/mL (≈ 19.4 µM) |
| NCC1CN(c2ccc(-c3ccc4c(c3)OC[C@H]3[C@H](CO)OC(=O)N43)cn2)C(=O)O1 (some centres undefined) | 2 µg/mL (≈ 4.85 µM) | 1 µg/mL (≈ 2.42 µM) | 0.5 µg/mL (≈ 1.21 µM) | 1 µg/mL (≈ 2.42 µM) | 1 µg/mL (≈ 2.42 µM) | 2 µg/mL (≈ 4.85 µM) |
| CC(C)(O)c1ccc(-c2ccc3c(c2)OC[C@H]2[C@H](CO)OC(=O)N32)cn1 | 2 µg/mL (≈ 5.61 µM) | 1 µg/mL (≈ 2.81 µM) | 1 µg/mL (≈ 2.81 µM) | 1 µg/mL (≈ 2.81 µM) | 4 µg/mL (≈ 11.2 µM) | 2 µg/mL (≈ 5.61 µM) |
| CC(=O)c1ccc(-c2ccc3c(c2)OC[C@H]2[C@H](CO)OC(=O)N32)cn1 | 8 µg/mL (≈ 23.5 µM) | 2 µg/mL (≈ 5.88 µM) | 4 µg/mL (≈ 11.8 µM) | 2 µg/mL (≈ 5.88 µM) | 2 µg/mL (≈ 5.88 µM) | 4 µg/mL (≈ 11.8 µM) |
| CCO/N=C(\C)c1ccc(-c2ccc3c(c2)OC[C@H]2[C@H](CO)OC(=O)N32)cn1 | > 32 µg/mL |  | > 32 µg/mL | > 32 µg/mL | > 32 µg/mL |  |
| O=C1O[C@@H](CO)[C@@H]2COc3cc(-c4ccc(C5(O)CCCC5)nc4)ccc3N12 | 2 µg/mL (≈ 5.23 µM) | 1 µg/mL (≈ 2.61 µM) | 1 µg/mL (≈ 2.61 µM) | 2 µg/mL (≈ 5.23 µM) | 2 µg/mL (≈ 5.23 µM) | 1 µg/mL (≈ 2.61 µM) |
| N#Cc1ccc(-c2ccc3c(c2)OC[C@H]2[C@H](CN)OC(=O)N32)cn1 | > 16 µg/mL |  | > 16 µg/mL | > 16 µg/mL | > 16 µg/mL |  |
| O=C1O[C@@H](CO)[C@@H]2COc3cc(-c4ccc(Cn5cnnn5)nc4)ccc3N12 | 4 µg/mL (≈ 10.5 µM) | 2 µg/mL (≈ 5.26 µM) | 1 µg/mL (≈ 2.63 µM) | 2 µg/mL (≈ 5.26 µM) | 4 µg/mL (≈ 10.5 µM) | 1 µg/mL (≈ 2.63 µM) |
| CN1CCN(c2ccc(-c3ccc4c(c3)OC[C@H]3[C@H](CO)OC(=O)N43)cn2)CC1 | 4 µg/mL (≈ 10.1 µM) | 4 µg/mL (≈ 10.1 µM) | 2 µg/mL (≈ 5.04 µM) | 2 µg/mL (≈ 5.04 µM) | 2 µg/mL (≈ 5.04 µM) | 4 µg/mL (≈ 10.1 µM) |
| O=C1O[C@H](CO)CN1c1ccc(-c2ccc3c(c2)OC[C@H]2[C@H](CO)OC(=O)N32)cn1 | 0.5 µg/mL (≈ 1.21 µM) | 0.5 µg/mL (≈ 1.21 µM) | 0.5 µg/mL (≈ 1.21 µM) | 0.5 µg/mL (≈ 1.21 µM) | 0.5 µg/mL (≈ 1.21 µM) | 0.5 µg/mL (≈ 1.21 µM) |
| CN1CCN(c2ccc(-c3ccc4c(c3)OC[C@H]3[C@H](CO)OC(=O)N43)cn2)C(=O)C1 | 4 µg/mL (≈ 9.75 µM) | 2 µg/mL (≈ 4.87 µM) | 2 µg/mL (≈ 4.87 µM) | 2 µg/mL (≈ 4.87 µM) | 16 µg/mL (≈ 39 µM) | 2 µg/mL (≈ 4.87 µM) |
| CCN1CCN(c2ccc(-c3ccc4c(c3)OC[C@H]3[C@H](CO)OC(=O)N43)cn2)CC1 | 8 µg/mL (≈ 19.5 µM) | 4 µg/mL (≈ 9.74 µM) | 2 µg/mL (≈ 4.87 µM) | 4 µg/mL (≈ 9.74 µM) | 4 µg/mL (≈ 9.74 µM) | 4 µg/mL (≈ 9.74 µM) |
| CC(C)N1CCN(c2ccc(-c3ccc4c(c3)OC[C@H]3[C@H](CO)OC(=O)N43)cn2)C(=O)C1 | 4 µg/mL (≈ 9.12 µM) | 2 µg/mL (≈ 4.56 µM) | 2 µg/mL (≈ 4.56 µM) | 2 µg/mL (≈ 4.56 µM) | 16 µg/mL (≈ 36.5 µM) | 2 µg/mL (≈ 4.56 µM) |
| CN1CCC[C@H]2CN(c3ccc(-c4ccc5c(c4)OC[C@H]4[C@H](CO)OC(=O)N54)cn3)C[C@H]21 | > 32 µg/mL | 8 µg/mL (≈ 18.3 µM) | 4 µg/mL (≈ 9.16 µM) | 8 µg/mL (≈ 18.3 µM) | > 32 µg/mL | 8 µg/mL (≈ 18.3 µM) |
| CN1CCN(c2ccc(-c3ccc4c(c3)OC[C@H]3[C@H](CO)OC(=O)N43)cn2)C1=O | 4 µg/mL (≈ 10.1 µM) | 2 µg/mL (≈ 5.05 µM) | 2 µg/mL (≈ 5.05 µM) | 2 µg/mL (≈ 5.05 µM) | 8 µg/mL (≈ 20.2 µM) | 4 µg/mL (≈ 10.1 µM) |
| Cc1cc(C#N)ncc1-c1ccc2c(c1)OC[C@H]1[C@H](CO)OC(=O)N21 | 1 µg/mL (≈ 2.96 µM) | 0.25 µg/mL (≈ 0.741 µM) | 0.25 µg/mL (≈ 0.741 µM) | 0.25 µg/mL (≈ 0.741 µM) | 4 µg/mL (≈ 11.9 µM) | 0.25 µg/mL (≈ 0.741 µM) |
| O=C1O[C@@H](CO)[C@@H]2COc3cc(-c4ccc(C(F)(F)F)nc4)ccc3N12 | > 16 µg/mL |  | > 16 µg/mL | > 16 µg/mL | > 16 µg/mL |  |
| O=C1COCCN1c1ccc(-c2ccc3c(c2)OC[C@H]2[C@H](CO)OC(=O)N32)cn1 | 2 µg/mL (≈ 5.03 µM) | 1 µg/mL (≈ 2.52 µM) | 2 µg/mL (≈ 5.03 µM) | 2 µg/mL (≈ 5.03 µM) | 2 µg/mL (≈ 5.03 µM) | 2 µg/mL (≈ 5.03 µM) |
| CN1C[C@H](c2ccc(-c3ccc4c(c3)OC[C@H]3[C@H](CO)OC(=O)N43)cn2)OC1=O | 2 µg/mL (≈ 5.03 µM) | 1 µg/mL (≈ 2.52 µM) | 0.5 µg/mL (≈ 1.26 µM) | 1 µg/mL (≈ 2.52 µM) | 2 µg/mL (≈ 5.03 µM) | 1 µg/mL (≈ 2.52 µM) |
| O=C1O[C@@H](CO)CN1c1ccc(-c2ccc3c(c2)OC[C@H]2[C@H](CO)OC(=O)N32)cn1 | 0.5 µg/mL (≈ 1.21 µM) | 0.5 µg/mL (≈ 1.21 µM) | 0.5 µg/mL (≈ 1.21 µM) | 0.5 µg/mL (≈ 1.21 µM) | 0.5 µg/mL (≈ 1.21 µM) | 0.5 µg/mL (≈ 1.21 µM) |
| O=C1O[C@@H](CO)[C@@H]2COc3cc(-c4ccc(C(O)C5CC5)nc4)ccc3N12 (some centres undefined) | 1 µg/mL (≈ 2.71 µM) | 1 µg/mL (≈ 2.71 µM) | 0.5 µg/mL (≈ 1.36 µM) | 1 µg/mL (≈ 2.71 µM) | 2 µg/mL (≈ 5.43 µM) | 1 µg/mL (≈ 2.71 µM) |
| CC(C)N1CC(c2ccc(-c3ccc4c(c3)OC[C@H]3[C@H](CO)OC(=O)N43)cn2)OC1=O (some centres undefined) | 2 µg/mL (≈ 4.7 µM) | 1 µg/mL (≈ 2.35 µM) | 1 µg/mL (≈ 2.35 µM) | 1 µg/mL (≈ 2.35 µM) | 1 µg/mL (≈ 2.35 µM) | 2 µg/mL (≈ 4.7 µM) |
